High-throughput results (PubChem)
The list is not random: actives were taken first. Their share in the collection is about 1.9%.
LMPTP inh: blocks human LMPTP phosphatase. actives 0.22% (n = 360,000). inhibition, % at 20 µM. recombinant LMPTP-A, OMFP fluorogenic substrate, fluorescence intensity. AID 651560;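 active = compounds that cut the enzyme signal by at least half of the control window in the single-dose screen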;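 also: plate controls were DMSO wells with enzyme plus substrate for no effect and substrate without enzyme for full effect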
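Test system – LMPTP-A enzyme · Amount – LMPTP-A at 0.625 nM final in the reaction · Buffer or medium – Bis-Tris pH 6.0, DTT, detergent · Reagent – OMFP 400 µM · Doses – single 20 µM dose · Schedule – reaction 50 min, room temperature, dark · Detection – fluorescence intensity of OMFP turnover product · Evaluation – percent inhibition versus substrate-only and uninhibited controls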
DNMT1 block: blocks human DNA methyltransferase DNMT1; DNMT1 molecular beacon, Hinp1I cleavage, fluorescence; inhibition (reported as % activation of signal), % at 10 µM; actives 0.83% (n = 360,000); AID 588458; in the data active = inhibition above about 50%
STEP inh: inhibitors of human striatal-enriched phosphatase STEP | P54829 | recombinant STEP, OMFP fluorogenic substrate, fluorescence | inhibition, % at 20 µM | actives 0.25% (n = 360,000);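 active = inhibition at 20 µM, scaled per plate between control wells, above about 37%, limit read from the data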;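 also: 0% = DMSO with enzyme and substrate and 100% = substrate only without enzyme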
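Material: STEP (striatal-enriched tyrosine phosphatase) enzyme, cell-free | Medium: 50 mM Bis-Tris pH 6.0 with 2.5 mM DTT and 0.005% Tween 20 | Read-out: Percent inhibition scaled to no-enzyme and uninhibited-enzyme controls, plate-pattern corrected | Signal: Fluorescence read at 480 nm ex / 540 nm em | Times: 20 min reaction, room temperature, in the dark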
SUMO HTRF inh: blocks human SUMOylation mediated by UBC9. P63279. HTRF SUMOylation assay, SAE1/SAE2 + UBC9, in vitro. inhibition, % at 35 µM. actives 0.36% (n = 290,000); in the data active = inhibition above about 50%, passing the limit was not always enough
Target sequence (P63279 whole entry, looked up): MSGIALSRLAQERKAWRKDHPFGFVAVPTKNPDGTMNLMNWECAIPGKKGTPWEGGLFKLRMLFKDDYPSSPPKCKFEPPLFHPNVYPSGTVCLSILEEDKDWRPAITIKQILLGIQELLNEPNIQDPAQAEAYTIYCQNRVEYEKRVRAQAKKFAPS
SUMO1-SIM PPI: alters human SUMO1 binding to SIM partners; P63165; SUMO1 binding to a labelled peptide, TR-FRET, 1 h; inhibition, % at 20 µM; actives 0.33% (n = 360,000); AID 602429; in the data active = inhibition above about 37%
Target sequence (P63165 whole entry, looked up): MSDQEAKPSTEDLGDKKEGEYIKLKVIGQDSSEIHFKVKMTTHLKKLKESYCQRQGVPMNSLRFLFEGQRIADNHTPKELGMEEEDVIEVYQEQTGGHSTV
Scp-1 inhibitor: inhibitors of human Scp-1 phosphatase | inhibition, % at 20 µM | actives 0.88% (n = 340,000) | Recombinant Scp1, phosphopeptide, malachite green phosphate absorbance | AID 493091 | Q9GZU7;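 active = inhibition above about 50% at 20 µM, limit read from the data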;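 also: plate controls were DMSO wells with enzyme for no effect and wells lacking enzyme for full effect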
Target sequence (Q9GZU7 76-261 limits assumed): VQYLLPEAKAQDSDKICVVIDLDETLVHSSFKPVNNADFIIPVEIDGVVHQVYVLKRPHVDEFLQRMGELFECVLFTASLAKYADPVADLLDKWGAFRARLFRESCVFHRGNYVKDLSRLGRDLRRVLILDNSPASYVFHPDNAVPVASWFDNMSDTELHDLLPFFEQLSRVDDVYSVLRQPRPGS
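Test system – truncated SCP-1 phosphatase (76-261aa) · Reagent – Phosphorylated 17-residue peptide substrate · Incubation – 45 min room-temperature reaction, 5 min colour, 30 min stabiliser · Detection – colorimetric phosphate reagent with accelerator and stabiliser, absorbance at 630 nm · Measure – % inhibition at 20 µM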
STEP inh conf: STEP (human) phosphatase inhibition, single concentration confirmation; recombinant STEP, OMFP fluorogenic substrate, fluorescence; shares compounds with STEP inh; inhibition, % at 20 µM; AID 623866; actives 32% (n = 520); call rule not given here;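 also: 0% = enzyme with substrate plus DMSO and 100% = substrate without enzyme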
Numbers without * were called inactive; x = no result shown.

SMILES	LMPTP inh	DNMT1 block	STEP inh	SUMO HTRF inh	SUMO1-SIM PPI	Scp-1 inhibitor	STEP inh conf
COc1ccc(/C=N/NC(=O)c2nnn(-c3nonc3N)c2CN(C)c2ccccc2)cc1	2.7	-6.4	72.7*	-4.3	-4.6	-6.3	-1.6
Cc1cc(C)c(C(=O)COC(=O)Cn2cnnn2)cc1C	-1.2	2.2	1.0	17.0	2.0	0.4	x
NC(=O)CC(NC(=O)Cc1cccc2ccccc12)c1ccc(NC2CCCC2)c([N+](=O)[O-])c1 (stereo not drawn)	1.0	16.5	-2.3	x	0.4	-5.8	x
NC(=O)c1ccccc1OCc1nnc(-c2ccccc2Br)o1	0.3	-2.5	-1.1	2.8	1.3	-5.3	x
Cn1c(CSc2ncccn2)nnc1SCC(=O)N1CCCc2ccccc21	-0.8	-5.8	52.6*	12.0	0.2	-1.8	-10.7
O=C(O)c1ccc(/C=N/Nc2nc3ccccc3[nH]2)cc1	14.4	2.0	48.6*	-0.2	-9.2	38.5	0.3
CCn1cc(C(=O)O)c(=O)c2cc(F)c(N3CCN(C(=S)Nc4ccccc4OC)CC3)cc21	21.6	0.8	1.4	19.1	2.1	0.9	x
O=c1cc(-c2ccccc2)oc2cc(O)c(O)c(O)c12	49.8	9.4	4.0	x	1.1	1.4	x
Cc1ccc(CN2C(=O)CCC2C(=O)NCc2ccc(F)cc2)cc1 (stereo not drawn)	-1.8	-0.4	1.2	-15.6	-3.3	-18.1	x
COc1cc(/C=C2/C(=O)NN(c3cccc(C)c3)C2=O)cc([N+](=O)[O-])c1O	43.2	58.2*	50.9*	8.9	10.2	40.2	44.8*
CCOc1ccc(C(=S)N2CCN(C)CC2)cc1	-0.8	-1.9	81.2*	-2.8	0.0	-6.9	48.2*
Cc1cn([C@H]2C[C@H](O)[C@@H](/C=C/C(=O)NCCN3CCCCC3)O2)c(=O)[nH]c1=O	-1.3	13.8	-1.1	x	3.8	x	x
Cc1c(C)c2ccc(OCC(=O)Nc3ccc(S(N)(=O)=O)cc3)c(C)c2oc1=O	31.1	5.6	46.4*	29.5	18.2	44.7	74.3*
CCCn1c(SCC(=O)c2c(C)[nH]c(C)c2C(=O)OCC)nc2ccccc21	0.8	2.6	59.0*	-6.2	3.9	-3.9	25.8
Cc1ccc(N2C(=O)c3cccc4c(C(=O)O)ccc(c34)C2=O)cc1	x	x	x	0.3	x	x	x
CCN1CCN(C(=S)c2ccc(Cl)cc2)CC1	0.0	0.6	95.0*	6.5	-0.6	-5.0	63.3*
COc1ccc(C(=O)Oc2ccc3ccc(=O)oc3c2)cc1	36.6	3.6	73.7*	12.9	-5.0	9.2	-8.3
CC(C)C[C@@H]1O[C@H](CCc2ccccc2)Cc2[nH][nH]c(=O)c21	-1.9	x	x	x	3.2	x	x
O=C(NCCCNC(=O)c1cnccn1)c1ccc(Br)cc1	-1.9	-0.1	59.4*	-9.8	3.8	-0.6	-0.4
O=C(COc1ccc(S(=O)(=O)N2CCOCC2)cc1Cl)NCc1ccc2c(c1)OCO2	-0.3	0.2	0.4	x	-0.2	x	x
Cc1cccc(Nc2ccccc2C(=O)OCC(=O)NCc2ccco2)c1C	2.1	40.9	1.1	38.3	5.4	22.6	x
Cc1cccc(C)c1NC(=O)C1(C)CSCC(=O)N1CCc1ccccc1F (stereo not drawn)	0.3	x	x	x	-1.2	x	x
CCN1CCN(C(=S)c2ccc(OC)cc2)CC1	-1.4	2.1	72.6*	-7.8	2.2	0.6	30.5
O=[N+]([O-])c1cc(-c2ccc(/C=N/n3cnnc3)o2)ccc1Cl	3.8	-0.3	8.1	5.7	-36.7	17.5	x
